Assay outcomes from PubChem.
Yeast growth inh = growth inhibitors of yeast BB579 in restrictive medium, primary screen, yeast lifespan-shortening project, S. cerevisiae; inhibition, % at 10 µM; OD615, 48 h; 140,000 compounds, 0.51% hits;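 active = inhibition above a set limit, 3 SD over the mean compound inhibition, cut at about 44% in these data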
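System: Saccharomyces cerevisiae DeaD strain BB579, replicative lifespan model yeast | Buffer or medium: Restrictive glucose-based CSMM-D medium | Times: 4 h preincubation and 48 h exposure at 30 °C | Detection: OD615 turbidity measurement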
PostGolgi ctrl = growth inhibition of yeast control strain, primary screen, counter-screen for post-Golgi transport modulator project | efflux-deficient yeast background strain, growth absorbance A615, 16 h | inhibition, % at 10 µM | 98,000 compounds, 5% hits | AID 738, 2007
PostGolgi yeast = phenotypic screen on post-Golgi transport, primary screen; inhibition, % at 10 µM; 98,000 compounds, 0.9% hits; post-Golgi transport phenotypic cell assay;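 also: yeast cells grown in 1536-well plates; yeast grown about 18 h at 30C before absorbance read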
Yeast life ext = compounds extending yeast replicative lifespan, primary screen, S. cerevisiae, OD615; S. cerevisiae growth with nicotinamide; deaD strain in restrictive glucose medium; 130,000 compounds, 0.68% hits; AID 775, 2007; inhibition of the nicotinamide effect, % at 10 µM;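 active = inhibition above a set limit, placed 3 SD over the median of all compounds, cut at about 26% in these data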
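System: Modified budding yeast, DeaD strain | Buffer or medium: Restrictive glucose medium | Also added: 1.5 mM nicotinamide | Doses: 10 µM single point, 0.25% DMSO | Schedule: 48 h compound exposure at 30 °C, humidified | Detection: Absorbance at 615 nm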
Each line names hits and unclear results; the compound was inactive in the other large screens. This excerpt belongs to a sample that is enriched for hits. Rule as the data show it, unless noted: active = inhibition above about 30%; inactive = the rest.

O=C(COC(=O)c1nc(-c2ccccc2)n(-c2cccc(C(F)(F)F)c2)n1)NCc1cccs1	none (no result: PostGolgi ctrl, PostGolgi yeast)
CCOc1ccc(NC2c3ccccc3C(=O)N2Cc2ccc3c(c2)OCO3)cc1 (centres undefined)	PostGolgi ctrl 31
Cc1ccc(S(=O)(=O)c2c(C)nn(C(C)(C)C)c2OC(=O)c2ccc(Br)o2)cc1	PostGolgi yeast 49.6
CCCCCC(=O)NNC(=O)c1ccc(-c2ccccc2)cc1	none
Cc1[nH]c2ccccc2c1C1(O)C(=O)N(Cc2ccc3c(c2)OCO3)c2ccccc21 (centres undefined)	PostGolgi ctrl 31.0
CCOC(=O)Nc1sc(C)c(C)c1C(N)=O	none (no result: PostGolgi ctrl, PostGolgi yeast)
CCOC(=O)N1C2C=C(C)[C@@H]2[C@@H]2CC(=O)N21 (some centres undefined)	none (no result: PostGolgi ctrl, PostGolgi yeast)
N#Cc1ccc(-c2ccc(OCC(=O)NCC(=O)Nc3ccc(F)c(F)c3F)cc2)cc1	none (no result: PostGolgi ctrl, PostGolgi yeast)
COCc1ccc(O)c2ncccc12	none
Oc1ccc(-c2nc3ccccn3c2NCc2ccc3c(c2)OCO3)cc1	none
CCOc1ccc(-c2noc(CCC(=O)NC)n2)cc1OCC	none
CC(C)C(=O)N(c1cc2sc(=O)oc2c2ccccc12)S(=O)(=O)c1cccs1	PostGolgi ctrl 67.2
COC(=O)CN1C(=S)N(Cc2ccccc2)C(=O)C1CC(=O)Nc1ccc(Br)cc1 (centres undefined)	PostGolgi ctrl 79
CN(C)S(=O)(=O)c1ccc(NC(=O)c2ccc(Br)o2)cc1	none
Cc1ccc(OCCn2cc(C(=S)N3CCCC3)c3ccccc32)cc1C	PostGolgi ctrl 31
CC1CN(C2CCN(S(=O)(=O)c3ccc(F)cc3)CC2)CC(C)O1 (centres undefined)	PostGolgi ctrl 30, PostGolgi yeast 48
O=CN1CCN(C(=O)c2ccc([N+](=O)[O-])cc2)CC1	none (no result: PostGolgi ctrl, PostGolgi yeast)
O=C(O)c1nn(-c2ccccc2)nc1-c1nn(-c2ccccc2)nc1C(=O)O	none
CCOC(=O)c1cc([N+](=O)[O-])c([N+](=O)[O-])cc1NC(C)=O	Yeast growth inh 99.0 (no result: PostGolgi ctrl, PostGolgi yeast)
CCn1c2ccccc2c2cc(/C=N/n3cnnc3)ccc21	PostGolgi ctrl 41.9
O=S(=O)(c1ccc(Cl)c(NC(=S)Nc2cccc(O)c2)c1)N1CCOCC1	Yeast life ext 27 (no result: PostGolgi ctrl, PostGolgi yeast)
O=C(Nc1ccc(N2CCOCC2)cc1N1CCOCC1)c1ccco1	PostGolgi ctrl 44.0
Cc1nc(SCC(=O)N2CCc3ccccc32)n[nH]1	none
CCSc1nc2[nH]ncc2c(=O)[nH]1	none (no result: PostGolgi ctrl, PostGolgi yeast)
O=S(=O)(Nc1nc2ccccc2nc1N1CCN(c2ccccn2)CC1)c1ccc(Cl)cc1	PostGolgi ctrl 57.4
CCOCCCNC(=O)C(NC(=O)c1cnccn1)c1ccc(C)cc1 (centres undefined)	none
CCCCNC(=O)c1c(O)c2cccc3c2n(c1=O)CCC3	none
Cc1ccc(/C=N/Nc2ccnc3cc(Cl)ccc23)c(C)c1	Yeast growth inh 68 (no result: PostGolgi ctrl, PostGolgi yeast)
COc1ccc(NC(=O)/C(Cl)=C(/Cl)S(=O)Cc2ccccc2)cn1 (centres undefined)	PostGolgi ctrl 80, PostGolgi yeast 107, Yeast life ext 53
O=C(NCc1ccccc1Cl)c1ccccc1CCc1ccccc1	Yeast life ext 32.1 (no result: PostGolgi ctrl, PostGolgi yeast)
COc1ccc(Cl)cc1NC(=O)C(C)Sc1n[nH]c(N)n1 (centres undefined)	none
S=c1[nH]nc(-c2ccco2)n1/N=C/c1cccc(Cl)c1Cl	none (no result: PostGolgi ctrl, PostGolgi yeast)
CCC(=C(c1ccc(OC)cc1)c1ccc(OC)cc1)c1cn(CC(O)CN2CCN(C)CC2)c2ccccc12 (centres undefined)	Yeast growth inh 94.9, PostGolgi ctrl 90.7
COc1ccc(C(=NNc2ccccc2C(=O)O)c2ccc(OC)cc2)cc1	none (no result: PostGolgi ctrl, PostGolgi yeast)
Cc1ccc(C(=O)CCNc2ccc(Cl)cc2)o1	none
FC(F)(F)c1nnc(-c2ccccc2)nc1Oc1ccc(Cl)cc1Cl	PostGolgi ctrl 34
Cc1nc(SCC(=O)NCCc2ccccc2)nc(C)c1C	none
CCCCNC(=O)c1onc(CSc2ccc(C(C)C)cc2)c1C(=O)O	none
CCCC(=O)c1cc(F)c(N2CCOCC2)cc1C	none
CCC(C)N1C(=O)c2ccccc2C1C(=O)NC1CCCCCC1 (centres undefined)	PostGolgi ctrl 31.1
Cc1ccc(NC(=O)N/C=C/c2ccc(Cl)cc2)cc1	PostGolgi ctrl 31.4
Cc1[nH]nc2c1C(c1cc(Br)cs1)C(C#N)=C(N)O2 (centres undefined)	none (no result: PostGolgi ctrl, PostGolgi yeast)
Cc1cccc(-n2nnc(C(=O)Nc3ccc(F)cc3)c2N)c1	none
Cn1cccc1/C=N/n1c(-c2ccc(Cl)cc2Cl)n[nH]c1=S	PostGolgi ctrl 42.9
FC(F)(F)c1nnc(-c2ccccc2)nc1N1CCOCC1	none
O=C(c1noc2c1CCc1ccccc1-2)N1CCc2ccccc2C1	PostGolgi ctrl 33.2
CC(C)[C@H](NC(=O)OC(C)(C)C)c1nnc(SCC(=O)Nc2ccc(Br)cc2)o1	none
CC(C)C(=O)N(c1ccc2oc(=O)sc2c1)S(=O)(=O)c1cccs1	none
